Screening data (PubChem BioAssay)
An excerpt weighted towards active compounds, which were near 4.3% of everything screened.
B2AR ag – beta2AR agonists driving receptor internalization, primary screen, cell-based, FAP fluorogen, flow cytometry; response, % (no concentration beside the values); 340,000 compounds, 0.43% hits; Am2.2-beta2AR cells; AID 504454, 2011; Beta-2 adrenergic receptor (Homo sapiens), P07550;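 active = response above a set limit, near 3 SD of response in nonfluorescent compounds, cut at about 42% in these data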
Target sequence (P07550 whole entry, looked up): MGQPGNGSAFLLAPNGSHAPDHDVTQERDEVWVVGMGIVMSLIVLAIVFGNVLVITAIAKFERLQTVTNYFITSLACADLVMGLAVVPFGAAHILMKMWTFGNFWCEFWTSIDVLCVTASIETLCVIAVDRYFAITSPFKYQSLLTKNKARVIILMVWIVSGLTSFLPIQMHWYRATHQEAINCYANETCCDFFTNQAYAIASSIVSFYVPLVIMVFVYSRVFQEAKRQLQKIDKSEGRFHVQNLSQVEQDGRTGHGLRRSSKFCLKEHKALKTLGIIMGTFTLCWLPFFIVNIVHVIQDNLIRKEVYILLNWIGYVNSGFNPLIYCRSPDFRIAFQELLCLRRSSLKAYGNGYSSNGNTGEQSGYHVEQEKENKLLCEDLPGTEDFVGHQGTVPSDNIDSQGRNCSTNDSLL
TAAR1 agonist – human TAAR1 agonists, primary screen, Fluo-8 calcium fluorescence, CHO RD-HGA16 cells. 360,000 compounds, 0.99% hits. activation, % at 3 µM. Trace amine-associated receptor 1 (Homo sapiens), Q96RJ0. vehicle wells 0%, saturating PEA agonist 100%;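 active = activation above the mean activation of all test compounds in the run plus 3 SD, cut at about 38% in these data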
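Repeats: no replicates (n 1) | Material: CHO-derived RD-HGA16 cells with stable Gα16 and human TAAR1 | Technique: Kinetic Fluo-8 calcium fluorescence | Schedule: 17-24 h seeding, 75 min 37 °C dye, 30 min RT | Evaluation: % activation from peak over basal fluorescence ratio, DMSO-to-PEA scaled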
MC4R ag barr – MC4R agonists recruiting beta-arrestin, primary screen, cell-based, luminescence, agonist arm of biased-ligand search; Melanocortin receptor 4 (Homo sapiens), P32245; activation, % at 8.9 µM; U2OS MC4R beta-arrestin complementation; percent of melanotan II response, DMSO zero; 360,000 compounds, 0.98% hits;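 active = activation above a per-plate cutoff, the mean activation of sample wells on that plate plus 3 SD, cut at about 8% in these data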
MC4R antag cAMP – MC4R antagonists of cAMP signaling, primary screen, cell-based, TR-FRET, antagonist arm of biased-ligand search; 360,000 compounds, 0.48% hits; inhibition, % at 6.5 µM; MC4R-expressing cells, MTII-stimulated cAMP, LANCE TR-FRET; Melanocortin receptor 4 (Homo sapiens), P32245; AID 540295, 2011;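 active = inhibition above its plate's cutoff, the mean of tested wells on that plate plus 3 SD, cut at about 29% in these data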
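Assay system: human MC4R-expressing U2OS cells; reagent: Melanotan II stimulation of cells; dosing: 6.5 µM single dose; timing: compound 30 min, challenge 1 h, detection 1 h; signal: TR-FRET cAMP assay; replicates: one well per compound, no replicates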
TAAR1 antagonist – human TAAR1 antagonists, primary screen, Fluo-8 calcium fluorescence, CHO RD-HGA16 cells. inhibition, % at 3 µM. 360,000 compounds, 1.5% hits. Trace amine-associated receptor 1 (Homo sapiens), Q96RJ0. antagonist;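 active = inhibition above a per-plate cutoff, the mean inhibition of test compounds on that plate plus 3 SD, cut at about 49% in these data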
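Test system: RD-HGA16 CHO cells with stable hTAAR1 and Gα16 / Probe or stimulus: EC80 β-phenethylamine stimulus / Times: seeding 17-24 h prior, 75-min 37 °C, 30-min RT dye loading / Detection: Fluo-8 calcium-sensitive fluorescence / Read-out basis: % inhibition scaled between DMSO and EC80 PEA controls / Repeats: singlicate, one well per test compound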
HTR2A ag – mouse Htr2a agonists via beta-arrestin recruitment, primary screen, cell-based, luminescence | activation, % at 7.6 µM | 5-hydroxytryptamine receptor 2A (Mus musculus), P35363 | CHO-K1 mHTR2A beta-arrestin complementation; percent of 30 µM serotonin response | 360,000 compounds, 0.66% hits;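 active = activation above a run cutoff, the mean activation of all tested compounds plus 3 SD, cut at about 14% in these data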
TAAR1 nonsel count – nonselective antagonists in TAAR1 counter-screen cells, counter-screen for hTAAR1 antagonist project, cell-based, fluorescence, calcium; shares compounds with TAAR1 antagonist; counterscreen cell line, antagonist mode; inhibition, % at 3 µM; 2,400 compounds, 77% hits; in the data active = inhibition above about 22%;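 note: CHO-Ga16 host cells stimulated with ATP at an EC80 level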
TAAR1 antag conf – human TAAR1 antagonists, retest of hits, confirmation, cell-based, fluorescence; TAAR1-expressing cells, fluorescence antagonist read-out; inhibition, % at 3 µM; AID 651785, 2012; shares compounds with TAAR1 antagonist; 2,400 compounds, 40% hits; in the data active = inhibition above about 49%;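 note: CHO-Ga16 host cells challenged with agonist PEA near its EC80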
Ga16 nonsel ag – calcium activation in Ga16-expressing cells, counter-screen for TAAR1 antagonist project, cell-based, fluorescence. shares compounds with TAAR1 antagonist. agonist counterscreen. activation, % at 3 µM. 2,400 compounds, 18% hits. AID 651953, 2012; in the data active = activation above about 12%
TAAR1 ag counter – TAAR1 activation by candidate antagonists – cell-based, fluorescence, counter-screen for TAAR1 antagonist project; shares compounds with TAAR1 antagonist; 2,400 compounds, 2% hits; hTAAR1 cell line, agonist mode; AID 651955, 2012; activation, % at 3 µM; in the data active = activation above about 37%;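 note: CHO cells stably expressing TAAR1 with calcium dye readout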
Numbers stand for hits; 0 = inactive; - = not tested or not shown.

SMILES	B2AR ag	TAAR1 agonist	MC4R ag barr	MC4R antag cAMP	TAAR1 antagonist	HTR2A ag	TAAR1 nonsel count	TAAR1 antag conf	Ga16 nonsel ag	TAAR1 ag counter
O=C(NCC(c1ccco1)N1CCN(c2ccccc2F)CC1)C(=O)NC1CCCCC1 (configuration not stated)	0	0	0	0	0	0	-	-	-	-
c1ccc(SCc2cn(C[C@H]3CC[C@@H]([C@@H]4CC[C@H](Cn5cc(CSc6ccccc6)nn5)O4)O3)nn2)cc1	0	0	0	0	70.8	0	36.5	56.0	14.2	0
CC(C)Cn1c(N)c(C(=O)CSc2ccccc2)c(=O)n(C)c1=O	0	0	0	0	66	0	49	65	16	0
COc1ccc(OC)c(N(CC(=O)NCc2ccccc2)S(=O)(=O)c2ccc(OC)c(OC)c2)c1	0	0	0	0	50.9	0	21.6	0	0	0
C[C@@H]1CN([C@H](C)CO)C(=O)c2cc(NC(=O)Nc3ccc(C(F)(F)F)cc3)ccc2O[C@H]1CN(C)Cc1ccc(Cl)c(Cl)c1	0	0	0	0	0	0	-	-	-	-
Fc1ccc(-n2c(-c3ccc4ccccc4n3)n[nH]c2=S)cc1	0	0	0	0	0	0	-	-	-	-
Cc1cccc2nc(-c3ccccc3)c(-c3ccc(CN4CCC5(CC4)CNc4ccccc45)cc3)nc12	-	0	-	-	0	-	-	-	-	-
O=C(Nc1ccc(N2CCOCC2)cc1)c1csc(COCCO)n1	-	0	0	0	0	0	-	-	-	-
COc1cccc(N=c2oc3cc(O)ccc3cc2C(=O)NCC2CCCO2)c1 (configuration not stated)	0	0	0	0	58	0	35	55	0	0
COc1cc(/C=C/C(=O)OC(C)C(=O)Nc2c(C)n(C)n(-c3ccccc3)c2=O)ccc1O (configuration not stated)	0	0	0	0	0	0	-	-	-	-
Cc1ccc2cc(CN(Cc3nnnn3C3CCCCC3)CC3CCCO3)c(=O)[nH]c2c1 (configuration not stated)	0	0	0	0	0	0	-	-	-	-
COC(=O)Nc1sc2c(c1C(=O)NCc1ccco1)CCCC2	0	0	0	0	106.6	0	0	0	0	0
Cn1c(N2CCN(C(c3ccccc3)c3ccccc3)CC2)nc2c1c(=O)[nH]c(=O)n2C	0	0	0	0	66.7	0	30.6	49.8	12.9	0
CC(=O)Nc1ccc(S(=O)(=O)NCCC(=O)OCc2ccc([N+](=O)[O-])cc2)cc1	0	0	0	0	0	0	-	-	-	-
COc1ccc(-n2nc(C(=O)NCC(=O)Nc3cc(OC)c(OC)c(OC)c3)c3ccccc3c2=O)cc1OC	0	0	0	0	64	0	29	51	0	0
O=C(Nc1ccc(N2CCN(C(=O)c3ccc(Cl)cc3)CC2)cc1)c1ccc2c(c1)OCCO2	0	0	0	0	57.7	0	43.9	49.5	0	0
CCOC(=O)c1[nH]c(C)c(C(=O)/C=C/c2ccc(C(=O)O)cc2)c1C	0	0	0	0	0	0	-	-	-	-
CC(=O)c1c(C)[nH]c(C(=O)Nc2nc(-c3ccc(-c4ccccc4)cc3)cs2)c1C	0	0	0	0	93	0	71	97	27	37
CC1(C)Oc2ccc(C(=O)NNC(=O)Nc3ccccc3)cc2NC1=O	0	0	0	0	0	0	-	-	-	-
